Reference: ChEMBL document CHEMBL3779898, “3,3'-OH curcumin causes apoptosis in HepG2 cells through ROS-mediated pathway” (Eur J Med Chem, 2016)

How the values were obtained:
HepG2 [1] = assay: Cytotoxicity against human HepG2 cells assessed as reduction in cell viability after 48 hrs by MTT assay; assay type: functional, cell-based; details: HepG2, 48 h
Outline: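 HepG2 seeded at 3×10^3/well, grown 24 h, then exposed to compounds for 48 h. MTT (0.5 mg/mL) added for 4 h, formazan dissolved in DMSO, absorbance read at 570 nm. IC50 = concentration giving 50% loss of viability; mean ± SD of three determinations.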

HepG2 [2] = assay: Induction of apoptosis in human HepG2 cells assessed as necrotic cells at 5 mM after 24 hrs by Annexin V-FITC/propidium iodide staining based flow cytometry (reference value: 1.6%); assay type: functional
Outline: (§1)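 HepG2 plated at 5×10^5/well, grown 24 h, then treated 24 h; where indicated, 1 h pretreatment with 5 mM GSH or NAC. Cells stained with Annexin V-FITC/PI; 10,000 cells per sample analysed by flow cytometry into early apoptotic, late apoptotic and necrotic quadrants; triplicate.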

HepG2 [3] = assay: Induction of apoptosis in human HepG2 cells assessed as early apoptotic cells at 5 mM after 24 hrs by Annexin V-FITC/propidium iodide staining based flow cytometry (reference value: 2.8%); assay type: functional; outline: as §1
HepG2 [4] = assay: Induction of apoptosis in human HepG2 cells assessed as late apoptotic cells at 5 mM after 24 hrs by Annexin V-FITC/propidium iodide staining based flow cytometry (reference value: 5.4%); assay type: functional; outline: as §1

Row | SMILES | IC50 (HepG2 [1]) | Activity (HepG2 [2]) | Activity (HepG2 [3]) | Activity (HepG2 [4])
1 | O=C(/C=C/c1ccccc1C(F)(F)F)CC(=O)/C=C/c1ccccc1C(F)(F)F | > 200 µM | – | – | –
2 | O=C(/C=C/c1ccccc1)CC(=O)/C=C/c1ccccc1 | > 200 µM | – | – | –
3 | N[C@@H](CCC(=O)N[C@@H](CS)C(=O)NCC(=O)O)C(=O)O [GLUTATHIONE] | – | 2.1% | 2.5% | 5.5%
4 | CC(=O)N[C@@H](CS)C(=O)O [ACETYLCYSTEINE] | – | 1.9% | 2.6% | 6.6%
5 | O=C(/C=C/c1ccccc1O)CC(=O)/C=C/c1ccccc1O | 50 µM | – | – | –
6 | COc1cc(/C=C/C(=O)CC(=O)/C=C/c2ccc(O)c(OC)c2)ccc1O [CURCUMIN] | 52.3 µM | – | – | –
